Measured values as given in ChEMBL document CHEMBL1125033, “Structure-activity relationship of antiestrogens. Phenolic analogues of 2,3-diaryl-2H-1-benzopyrans” (J Med Chem, 1990).

How the values were obtained:
[1] = biological target: T1, Estrogen receptor (Rattus norvegicus) (UniProt P06211+Q62986); assay: Relative binding affinity against estrogen receptor(ER); assay type: protein assay
Procedure, shortened: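 Uterine cytosol from immature rats primed s.c. with 0.1 μg E₂ 24 h before sacrifice, one uterine equivalent per mL TEA buffer (pH 7.4, 7% DMF). Incubated 18-20 h at 4 °C with ³H-E₂ (5 × 10⁻⁹ M) and competitor at 10⁻⁴–10⁻⁹ M, in triplicate. Charcoal-dextran separation for 20 min, then scintillation counting.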

[2] = biological target: T1, Estrogen receptor (Rattus norvegicus)
[3] = biological target: T1, Estrogen receptor (Rattus norvegicus); remark: listed apart in the source
[4] = tested on: Anti-estrogen binding site (AEBS) (Rattus norvegicus); assay: Relative binding affinity against Antiestrogen binding site(AEBS)

| SMILES | relative binding affinity (RBA) [1] | Mean weight [2] | Mean weight [3] | relative binding affinity (RBA) [4] |
| --- | --- | --- | --- | --- |
| Oc1ccc(C2=Cc3ccccc3OC2c2ccc(OCCN3CCCCC3)cc2)cc1 (stereo not given) | 4.2 | 11.6 mg | 10.4 mg | 14 |
| Oc1ccc2c(c1)OC(c1ccc(OCCN3CCCCC3)cc1)C(c1ccccc1)=C2 (stereo not given) | 9.5 | 21.2 mg | 15.2 mg | 13 |
| O=C(c1ccc(OCCN2CCCC2)cc1)c1c(-c2ccc(O)cc2)sc2cc(O)ccc12 | 93 | 25.6 mg | 25.5 mg | 6.5 |
| Oc1ccc(C2=Cc3ccc(O)cc3OC2c2ccc(OCCN3CCCCC3)cc2)cc1 (stereo not given) | 49 | 12.4 mg | 10.6 mg | 2.2 |
| COc1ccc(C2=C(C(=O)c3ccc(OCCN4CCCC4)cc3)c3ccccc3CC2)cc1 | 8 | 29.1 mg | 18.6 mg | 25 |
| Oc1ccc(C2=Cc3ccc(O)cc3OC2c2ccc(O)cc2)cc1 (stereo not given) | 2.2 | 44.2 mg | 14.2 mg | – |
| COc1ccc2c(c1)OC(c1ccc(OCCN3CCCCC3)cc1)C(c1ccccc1)=C2 (stereo not given) | 0.02 | 43.1 mg | 22.6 mg | 21 |
| C1=C(c2ccccc2)C(c2ccc(OCCN3CCCCC3)cc2)Oc2ccccc21 (stereo not given) | – | 18.6 mg | 15.3 mg | 225 |
